Legend:
RAW264.7 = assay: Antiinflammatory activity in mouse RAW264.7 cells assessed as reduction in LPS-induced NO production incubated for 24 hrs by Griess reagent based assay; format: functional, cell-based; details: RAW264.7, 24 h
Summary of the method: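 RAW 264.7 cells seeded at 2×10^5 cells/well and held 24 h at 37 °C, 5% CO2. Cells treated with or without compounds at various concentrations plus LPS (1 μg/mL) for 24 h. Nitrite in cell-free supernatant read by Griess reaction (sulfanilamide/phosphoric acid, N-1-naphthylethylenediamine) at 540 nm against a NaNO2 standard curve. L-NMMA served as positive control. IC50 reported.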

[1] = Cytotoxicity against mouse RAW264.7 cells assessed as cell viability at 100 ug/ml by MTT assay; format: cell-based; details: read-out: Activity
Summary of the method: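 Compounds tested at 100 μg/mL on RAW 264.7 cells seeded at 2×10^5 cells/well. Cells were co-stimulated with LPS (1 μg/mL) for 24 h at 37 °C. Viability of the remaining cells after supernatant removal was measured by MTT colorimetric assay.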

SMILES | IC50 (RAW264.7) [µM] | viability at 100 ug/ml [1] [%]
C/C=C(\C)C(=O)O[C@@H]1[C@H](O)[C@@H](OC(=O)C(C)CC)[C@@H](O)[C@H](OC(=O)/C(=C/C)CO)[C@H]1OC(=O)/C(=C/C)CO (some centres not stated) | 20.3 | > 85
C/C=C(\C)C(=O)O[C@@H]1[C@H](O)[C@@H](O)[C@@H](OC(=O)/C(C)=C/C)[C@H](OC(=O)/C(=C/C)CO)[C@H]1OC(=O)/C(=C/C)CO | 56.7 | > 85
C/C=C(\C)C(=O)O[C@@H]1[C@@H](O)[C@@H](OC(=O)C(C)CC)[C@H](OC(=O)/C(=C/C)CO)[C@@H](OC(=O)/C(=C/C)CO)[C@@H]1O (some centres not stated) | 124 | > 85

More lines, main results first:

IC50 (RAW264.7) [µM] | SMILES | viability at 100 ug/ml [1] [%]
7.1 | C/C=C(\C)C(=O)O[C@@H]1[C@H](O)[C@@H](OC(=O)C(C)CC)[C@@H](OC(=O)/C(=C/C)CO)[C@H](O)[C@H]1OC(=O)/C(=C/C)CO (some centres not stated) | > 85
62.9 | C/C=C(\CO)C(=O)O[C@H]1[C@H](OC(=O)C(C)CC)[C@H](O)[C@@H](OC(=O)C(C)CC)[C@@H](O)[C@@H]1OC(=O)/C(=C/C)CO (some centres not stated) | > 85
95.6 | C/C=C(\CO)C(=O)O[C@@H]1[C@@H](O)[C@H](OC(=O)/C(=C/C)CO)[C@H](OC(=O)C(C)CC)[C@@H](O)[C@H]1OC(=O)C(C)CC (some centres not stated) | > 85

— ChEMBL document CHEMBL4610095, “chiro-Inositol Derivatives from Chisocheton paniculatus Showing Inhibition of Nitric Oxide Production” (J Nat Prod, 2020)
